Results as given in ChEMBL document CHEMBL2146365, “Design and synthesis of EGFR dimerization inhibitors and evaluation of their potential in the treatment of psoriasis” (Bioorg Med Chem, 2012).
Activity calls are given as the source filed them. The rule behind the calls is not given here.

How the values were obtained:
[1] = Cytotoxicity against HPV-16 transformed human CCD-1106 cells assessed as LDH release after 6 hrs by CYTOX-96 assay; format: functional; conditions: CCD-1106, 6 h, read-out: LD50 (the source's name)
In short: (§1)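 LDH release was read with the CytoTox 96 kit following the kit protocol after 6 or 24 h drug exposure. Cells were seeded at 10,000/well and attached overnight. Eight concentrations were run with six in-plate replicates; DMSO was <1% in all wells, with medium-only blanks. LD₅₀ is reported as mean ± S.E.M., n = 6. CCD-1106 were grown in supplemented keratinocyte SFM; HaCaT in DMEM/10% FBS.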

[2] = Cytotoxicity against HPV-16 transformed human CCD-1106 cells assessed as LDH release after 24 hrs by CYTOX-96 assay; format: functional; conditions: CCD-1106, 24 h, read-out: LD50 (the source's name); in short: as §1
[3] = Cytotoxicity against HPV-16 transformed human CCD-1106 cells assessed as cell viability after 6 hrs by MTT assay; format: functional; conditions: CCD-1106, 6 h, read-out: LD50 (the source's name)
In short: (§2)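 Cells were plated at 10,000/well, attached overnight, and exposed 6 or 24 h to eight drug concentrations with six in-plate replicates (DMSO <1%). MTT (0.5 mg/ml in PBS) was added for 2 h at 37 °C, then dissolved in 90% isopropanol/10% DMSO, and A590 was read. Values were corrected against untreated controls. LD₅₀ is reported as mean ± S.E.M., n = 3.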

HaCaT [4] = assay: Induction of apoptosis in human HaCaT cells after 12 hrs by electron microscopy; format: functional, cell-based
HaCaT [5] = assay: Cytotoxicity against human HaCaT cells assessed as cell viability after 24 hrs by MTT assay; format: functional; conditions: read-out: LD50 (the source's name); in short: as §2
HaCaT [6] = assay: Cytotoxicity against human HaCaT cells assessed as LDH release after 6 hrs by CYTOX-96 assay; format: functional; conditions: read-out: LD50 (the source's name); in short: as §1
HaCaT [7] = assay: Induction of apoptosis in human HaCaT cells assessed as activation of caspase 3/7 at 56 to 446 uM after 12 hrs; format: functional, cell-based
In short: (§3)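 HaCaT cells were seeded at 10,000 cells/0.2 ml/well, attached overnight and exposed to compound (56–446 µM) for 12 h. Caspase-3/7 activity was measured with the Apo-ONE homogeneous kit, fluorescence 499/521 nm, in triplicate, with medium-only background wells. MTT viability was run in parallel. Results are means of two experiments, t-test against control.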

[8] = Growth inhibition of HPV-16 transformed human CCD-1106 cells after 72 hrs by neutral red uptake assay; format: functional; conditions: CCD-1106, 72 h
In short: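 Neutral red uptake assay over 72 h. Cells were seeded at 10,000 cells/well and attached overnight, then exposed to eight concentrations with six replicates (DMSO <1%). CCD-1106 were grown in keratinocyte SFM with supplements. HaCaT were grown in DMEM with 10% FBS and 2 mM L-glutamine. NHEK (pooled adult) were grown in keratinocyte growth medium with supplement. Values are means, n = 6, against the untreated control.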

HaCaT [9] = assay: Induction of necrosis in human HaCaT cells after 12 hrs by electron microscopy; format: functional, cell-based
HaCaT [10] = assay: Cytotoxicity against human HaCaT cells assessed as cell viability after 6 hrs by MTT assay; format: functional; conditions: read-out: LD50 (the source's name); in short: as §2
HaCaT [11] = assay: Induction of apoptosis in human HaCaT cells assessed as activation of caspase 3/7 at 55.8 uM after 12 hrs; format: functional, cell-based; in short: as §3
HaCaT [12] = assay: Induction of apoptosis in human HaCaT cells assessed as viable cells at 111.6 uM after 9 hrs by AnnexinV-FITC/propidium iodide based FACS flow cytometry; format: functional; conditions: read-out: Activity
In short: (§4)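 HaCaT cells at 10^6 cells/ml were attached overnight and exposed to vehicle, 111.6, 223.2 or 446 µM for 9 h. Cells were then trypsinized, washed in ice-cold PBS and stained with Annexin V-FITC/PI. FACScan analysis used FL1/FL2, 10,000 events per sample, scatter gating, and quadrants set with single-stain controls. Runs were in triplicate and results are means of two experiments.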

HaCaT [13] = assay: Induction of apoptosis in human HaCaT cells assessed as late phase apoptotic/necrotic cells at 111.6 uM after 9 hrs by AnnexinV-FITC/propidium iodide based FACS flow cytometry; format: functional; in short: as §4
HaCaT [14] = assay: Induction of apoptosis in human HaCaT cells assessed as viable cells at 446 uM after 12 hrs by MTT assay
HaCaT [15] = assay: Induction of apoptosis in human HaCaT cells assessed as early phase apoptotic cells at 111.6 uM after 9 hrs by AnnexinV-FITC/propidium iodide based FACS flow cytometry; format: functional; in short: as §4
[16] = Antioxidant activity in bovine brain assessed as inhibition of iron-ascorbate-induced lipid peroxidation by thiobarbituric acid test; format: functional, tissue-based, Bos taurus
In short: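 Hit compounds were tested for inhibition of lipid peroxidation by the thiobarbituric acid (TBA) assay. Propyl gallate served as the standardizing positive control, tested at 100 µM.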

HaCaT [17] = assay: Induction of apoptosis in human HaCaT cells assessed as early phase apoptotic cells at 223.2 uM after 9 hrs by AnnexinV-FITC/propidium iodide based FACS flow cytometry; format: functional; in short: as §4
[18] = Growth inhibition of HPV-16 transformed human CCD-1106 cells after 72 hrs by MTT assay; format: functional; conditions: CCD-1106, 72 h
In short: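 Cells were seeded at 10,000 cells/well in keratinocyte serum-free medium with L-glutamine, bovine pituitary extract and EGF, at 37 °C under 5% CO2, and attached overnight. Eight drug concentrations were run with six in-plate replicates, DMSO <1%, for 72 h. MTT (0.5 mg/ml) was added for 2 h, formazan was dissolved in 90% isopropanol/10% DMSO and A590 was read. Growth is expressed relative to the untreated control.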

THP-1 = assay: Growth inhibition of human THP1 cells after 72 hrs by Cell Titer 96 aqueous one solution assay; format: functional
In short: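 Cells were grown in RPMI with 10% FBS, 2 mM L-glutamine and penicillin/streptomycin. They were seeded at 10,000 cells/well in round-bottom plates and exposed to compounds for 72 h (eight concentrations, six replicates). Cell Titer 96 AQueous One reagent was then added for 3 h at 37 °C and absorbance was read at 492 nm. Values are means, n = 6.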

[19] = Cytotoxicity against HPV-16 transformed human CCD-1106 cells assessed as cell viability after 24 hrs by MTT assay; format: functional; conditions: CCD-1106, 24 h, read-out: LD50 (the source's name); in short: as §2
HaCaT [20] = assay: Induction of apoptosis in human HaCaT cells assessed as late phase apoptotic/necrotic cells at 446 uM after 9 hrs by AnnexinV-FITC/propidium iodide based FACS flow cytometry; format: functional; in short: as §4
[21] = molecular target: Epidermal growth factor receptor (Homo sapiens) (UniProt P00533); assay: Inhibition of EGFR-mediated ERK1 phosphorylation in HPV-16 transformed human CCD-1106 cells at 116.8 uM after 30 mins by densitometric analysis; format: cell-based
In short: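 CCD-1106 cells were treated with compound for 30 min at 37 °C, then stimulated with EGF. Lysates were separated by SDS-PAGE, blotted to nitrocellulose and blocked in 3% BSA/NaTT. Blots were probed with p-ERK (E-4) or p-p38 (D-8) antibodies, detected by ECL and quantified by densitometry.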

HaCaT [22] = assay: Induction of apoptosis in human HaCaT cells assessed as viable cells at 223.2 uM after 9 hrs by AnnexinV-FITC/propidium iodide based FACS flow cytometry; format: functional; conditions: read-out: Activity; in short: as §4

Epidermal growth factor receptor (Homo sapiens), sequence (P00533 whole entry): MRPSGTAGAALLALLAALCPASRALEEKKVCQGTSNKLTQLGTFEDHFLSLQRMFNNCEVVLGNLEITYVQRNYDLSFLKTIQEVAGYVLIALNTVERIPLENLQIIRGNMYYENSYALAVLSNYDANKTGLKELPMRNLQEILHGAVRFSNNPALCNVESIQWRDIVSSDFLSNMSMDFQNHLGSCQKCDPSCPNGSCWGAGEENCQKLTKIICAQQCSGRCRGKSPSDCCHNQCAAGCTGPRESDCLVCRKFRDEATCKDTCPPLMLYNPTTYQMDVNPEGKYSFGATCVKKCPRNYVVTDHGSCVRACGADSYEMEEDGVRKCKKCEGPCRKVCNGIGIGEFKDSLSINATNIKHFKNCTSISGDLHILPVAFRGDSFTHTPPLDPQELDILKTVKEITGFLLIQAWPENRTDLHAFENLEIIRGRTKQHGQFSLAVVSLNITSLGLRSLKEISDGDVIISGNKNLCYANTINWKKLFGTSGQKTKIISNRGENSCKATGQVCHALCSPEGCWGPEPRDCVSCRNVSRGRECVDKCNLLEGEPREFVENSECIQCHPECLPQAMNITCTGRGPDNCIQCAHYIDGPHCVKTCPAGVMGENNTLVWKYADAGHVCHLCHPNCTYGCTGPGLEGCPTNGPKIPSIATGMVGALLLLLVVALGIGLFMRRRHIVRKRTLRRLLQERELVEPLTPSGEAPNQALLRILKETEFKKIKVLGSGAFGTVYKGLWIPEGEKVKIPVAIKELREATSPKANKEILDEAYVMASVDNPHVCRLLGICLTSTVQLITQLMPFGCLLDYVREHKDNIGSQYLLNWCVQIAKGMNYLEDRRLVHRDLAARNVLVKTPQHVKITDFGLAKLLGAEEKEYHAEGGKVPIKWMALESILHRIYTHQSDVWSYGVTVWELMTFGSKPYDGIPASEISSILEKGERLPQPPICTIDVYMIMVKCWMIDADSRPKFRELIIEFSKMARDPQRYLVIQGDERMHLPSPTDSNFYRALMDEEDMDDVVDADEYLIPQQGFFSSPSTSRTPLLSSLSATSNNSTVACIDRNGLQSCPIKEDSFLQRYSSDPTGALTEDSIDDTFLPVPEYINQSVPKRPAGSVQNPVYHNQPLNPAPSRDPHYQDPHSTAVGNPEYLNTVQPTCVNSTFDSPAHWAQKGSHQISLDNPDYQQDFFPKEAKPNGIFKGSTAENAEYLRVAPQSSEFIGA

**Q.** With `CCOc1cc(/C=N\Nc2nc3c(c(=O)n(C)c(=O)n3C)n2Cc2ccccc2)ccc1O` as the compound, how does the CC50 [1] read?
**A.** Its CC50 is greater than 446 µM.

**Q.** What about the CC50 [2] of the same compound?
**A.** The CC50 was greater than 446 µM.

**Q.** What about the CC50 [3] of the same compound?
**A.** The CC50 was 234 µM.

**Q.** What about the Activity (HaCaT [4]) of the same compound?
**A.** Its Activity is “Active”.

**Q.** And the CC50 (HaCaT [5])?
**A.** Its CC50 is 446 µM.

**Q.** What about the CC50 (HaCaT [6]) of the same compound?
**A.** Its CC50 is 446 µM.

**Q.** And the Activity (HaCaT [7])?
**A.** The Activity was “Active”.

**Q.** And the GI50 [8]?
**A.** The GI50 was 9 µM.

**Q.** And the Activity (HaCaT [9])?
**A.** Its Activity is “inactive”.

**Q.** What about the CC50 (HaCaT [10]) of the same compound?
**A.** Its CC50 is 440 µM.

**Q.** And the Activity (HaCaT [11])?
**A.** The Activity was “Active”.

**Q.** And the viability at 111.6 µM (HaCaT [12])?
**A.** Its viability at 111.6 µM is 82%.

**Q.** What about the Activity (HaCaT [13]) of the same compound?
**A.** Its Activity is 6%.

**Q.** What about the viability at 446 µM (HaCaT [14]) of the same compound?
**A.** Its viability at 446 µM is 62%.

**Q.** What about the Activity (HaCaT [15]) of the same compound?
**A.** Its Activity is 12%.

**Q.** And the IC50 [16]?
**A.** Its IC50 is 8 µM.

**Q.** What about the Activity (HaCaT [17]) of the same compound?
**A.** Its Activity is 17%.

**Q.** And the GI50 ([18]; read-out: GI50)?
**A.** Its GI50 is 2.69 µM.

**Q.** And the GI50 ([18]; read-out: pGI50 (converted))?
**A.** Its GI50 is 2.69 µM.

**Q.** And the “growth inhibition (GI)” value (THP-1)?
**A.** Its value is “Dose-dependent effect”.

**Q.** What about the GI50 (THP-1; THP-1, 72 h) of the same compound?
**A.** Its GI50 is 36 µM.

**Q.** What about the CC50 [19] of the same compound?
**A.** The CC50 was 112 µM.

**Q.** And the Activity (HaCaT [20])?
**A.** Its Activity is 15%.

**Q.** What about the inhibition [21] of the same compound?
**A.** Its inhibition is 39%.

**Q.** And the viability at 223.2 µM (HaCaT [22])?
**A.** Its viability at 223.2 µM is 73%.
